Positions of bridges follow the written chain, without caps; N, C: chain ends. Residues, ends and D or L forms follow the SMILES beside them.
Columns and labels:
Trypsin = Trypsin (Homo sapiens, UniProt P07477+P07478+P35030); assay: Inhibition of trypsin (unknown origin) using Bz-FVR-pNA as substrate preincubated for 30 mins followed by substrate addition and measured for 7 mins by spectrophotometric method; assay type: protein assay
[1] = Drug uptake in human HeLa cells at 4 uM using Alexa Fluor 488 conjugated test compound after 1 hr by trypan blue dye based flow cytometry relative to HIV-Tat; assay type: ADME, cell-based
Method in brief: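 HeLa cells given Alexa Fluor 488-conjugated peptides (4 μM). Mean fluorescence measured by flow cytometry before and after trypan blue quenching of extracellular signal. Values normalized to the HIV-TAT positive control (post-trypan blue). Three independent experiments, SD; one-way ANOVA with Tukey's post hoc test.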

Prothrombin = Prothrombin (Homo sapiens, UniProt P00734); assay: Inhibition of thrombin (unknown origin) using Bz-FVR-pNA as substrate preincubated for 30 mins followed by substrate addition and measured for 7 mins by spectrophotometric method
Coagulation factor XII = target: T1, Coagulation factor XII (Homo sapiens, UniProt P00748); assay: Inhibition of factor 12a (unknown origin) using Ac-QRFR-pNA as substrate preincubated for 30 mins followed by substrate addition and measured for 7 mins by spectrophotometric method
T1 sequence (P00748 whole entry): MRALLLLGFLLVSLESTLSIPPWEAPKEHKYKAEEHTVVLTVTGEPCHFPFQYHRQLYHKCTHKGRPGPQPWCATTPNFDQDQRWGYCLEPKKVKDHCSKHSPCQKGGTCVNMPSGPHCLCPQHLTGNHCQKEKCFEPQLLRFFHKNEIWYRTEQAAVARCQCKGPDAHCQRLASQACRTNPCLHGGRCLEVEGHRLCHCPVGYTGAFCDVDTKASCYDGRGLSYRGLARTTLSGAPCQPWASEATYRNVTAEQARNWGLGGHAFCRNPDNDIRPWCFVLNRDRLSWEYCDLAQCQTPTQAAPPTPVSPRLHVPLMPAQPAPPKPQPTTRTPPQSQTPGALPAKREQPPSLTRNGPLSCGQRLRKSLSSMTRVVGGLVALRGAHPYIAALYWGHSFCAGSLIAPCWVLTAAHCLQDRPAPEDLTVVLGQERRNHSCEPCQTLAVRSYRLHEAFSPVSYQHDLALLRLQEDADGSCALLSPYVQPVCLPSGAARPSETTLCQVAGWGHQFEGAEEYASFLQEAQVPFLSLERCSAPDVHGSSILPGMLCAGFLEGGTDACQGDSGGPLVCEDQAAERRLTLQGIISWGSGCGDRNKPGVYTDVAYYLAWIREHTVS

HeLa = assay: Cytotoxicity against human HeLa cells up to 64 uM after 2 hrs by resazurin dye based assay; assay type: cell-based
Method in brief: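 HeLa cells exposed to peptides for 2 h, concentrations up to 64 μM. Resazurin then added for 18 h at 37 °C. Resorufin absorbance read at 540 and 620 nm, and viability % expressed as the A620/A540 ratio. Three independent experiments, standard deviation.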

Kallikrein-4 = Kallikrein-4 (Homo sapiens, UniProt Q9Y5K2); assay: Inhibition of KLK4 (unknown origin) expressed in sf9 cells using Ac-FVQR-pNA as substrate preincubated for 30 mins followed by substrate addition and measured for 7 mins by spectrophotometric method
Kallikrein-5 = target: T2, Kallikrein-5 (Homo sapiens, UniProt Q9Y337); assay: Inhibition of KLK5 (unknown origin) expressed in Pichia pastoris strain X-33 using Ac-YRSR-pNA as substrate preincubated for 30 mins followed by substrate addition and measured for 7 mins by spectrophotometric method
T2 sequence (Q9Y337 whole entry): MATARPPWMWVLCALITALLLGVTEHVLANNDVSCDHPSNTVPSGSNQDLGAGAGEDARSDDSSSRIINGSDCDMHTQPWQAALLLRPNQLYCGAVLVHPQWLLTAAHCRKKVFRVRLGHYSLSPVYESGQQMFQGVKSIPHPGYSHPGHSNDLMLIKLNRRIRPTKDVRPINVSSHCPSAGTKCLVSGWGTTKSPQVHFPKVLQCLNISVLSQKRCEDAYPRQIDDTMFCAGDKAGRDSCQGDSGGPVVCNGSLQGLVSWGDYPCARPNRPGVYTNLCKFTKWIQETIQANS

Coagulation factor X = Coagulation factor X (Homo sapiens, UniProt P00742); assay: Inhibition of factor 10a (unknown origin) using Ac-QRSR-pNA as substrate preincubated for 30 mins followed by substrate addition and measured for 7 mins by spectrophotometric method
[2] = Stability in human serum at 200 uM up to 24 hrs by RP-HPLC analysis; assay type: ADME, cell-free
Method in brief: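 Peptides incubated in human serum for up to 24 h. At each time point, the area of the peptide peak on analytical HPLC is expressed as a percentage of the peptide peak in PBS at 0 h. Three independent experiments, SD.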

Kallikrein-7 = Kallikrein-7 (Homo sapiens, UniProt P49862); assay: Inhibition of KLK7 (unknown origin) expressed in Pichia pastoris strain X-33 using KHLY-pNA as substrate preincubated for 30 mins followed by substrate addition and measured for 7 mins by spectrophotometric method
Plasminogen = Plasminogen (Homo sapiens, UniProt P00747); assay: Inhibition of plasmin (unknown origin) using Ac-RM(O2)YR-pNA as substrate preincubated for 30 mins followed by substrate addition and measured for 7 mins by spectrophotometric method
Kallikrein-14 = target: T3, Kallikrein-14 (Homo sapiens, UniProt Q9P0G3); assay: Inhibition of KLK14 (unknown origin) expressed in sf9 cells using Ac-YANR-pNA as substrate preincubated for 30 mins followed by substrate addition and measured for 7 mins by spectrophotometric method
T3 sequence (Q9P0G3 whole entry): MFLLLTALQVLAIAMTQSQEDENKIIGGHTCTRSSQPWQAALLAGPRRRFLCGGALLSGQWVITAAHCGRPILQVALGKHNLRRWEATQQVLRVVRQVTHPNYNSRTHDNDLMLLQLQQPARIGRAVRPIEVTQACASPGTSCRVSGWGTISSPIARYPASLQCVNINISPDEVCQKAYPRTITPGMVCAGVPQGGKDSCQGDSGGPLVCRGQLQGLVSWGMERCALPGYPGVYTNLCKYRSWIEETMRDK

Plasma kallikrein = Plasma kallikrein (Homo sapiens, UniProt P03952); assay: Inhibition of plasma kallikrein (unknown origin) using Ac-NLTR-pNA as substrate preincubated for 30 mins followed by substrate addition and measured for 7 mins by spectrophotometric method
Homo sapiens [3] = organism: Homo sapiens; assay: Selectivity ratio of Ki for plasmin (unknown origin) to Ki for KLK4 (unknown origin) expressed in sf9 cells
Homo sapiens [4] = organism: Homo sapiens; assay: Selectivity ratio of Ki for KLK7 (unknown origin) expressed in Pichia pastoris strain X-33 to Ki for KLK4 (unknown origin) expressed in sf9 cells
Homo sapiens [5] = organism: Homo sapiens; assay: Selectivity ratio of Ki for plasma kallikrein (unknown origin) to Ki for KLK4 (unknown origin) expressed in sf9 cells
Homo sapiens [6] = organism: Homo sapiens; assay: Selectivity ratio of Ki for KLK5 (unknown origin) expressed in Pichia pastoris strain X-33 to Ki for KLK4 (unknown origin) expressed in sf9 cells
Homo sapiens [7] = organism: Homo sapiens; assay: Selectivity ratio of Ki for thrombin (unknown origin) to Ki for KLK4 (unknown origin) expressed in sf9 cells
Homo sapiens [8] = organism: Homo sapiens; assay: Selectivity ratio of Ki for factor 12a (unknown origin) to Ki for KLK4 (unknown origin) expressed in sf9 cells
Homo sapiens [9] = organism: Homo sapiens; assay: Selectivity ratio of Ki for KLK14 (unknown origin) expressed in sf9 cells to Ki for KLK4 (unknown origin) expressed in sf9 cells
Homo sapiens [10] = organism: Homo sapiens; assay: Selectivity ratio of Ki for factor 10a (unknown origin) to Ki for KLK4 (unknown origin) expressed in sf9 cells

Chain of Plasminogen (P00747 97-580 limits assumed): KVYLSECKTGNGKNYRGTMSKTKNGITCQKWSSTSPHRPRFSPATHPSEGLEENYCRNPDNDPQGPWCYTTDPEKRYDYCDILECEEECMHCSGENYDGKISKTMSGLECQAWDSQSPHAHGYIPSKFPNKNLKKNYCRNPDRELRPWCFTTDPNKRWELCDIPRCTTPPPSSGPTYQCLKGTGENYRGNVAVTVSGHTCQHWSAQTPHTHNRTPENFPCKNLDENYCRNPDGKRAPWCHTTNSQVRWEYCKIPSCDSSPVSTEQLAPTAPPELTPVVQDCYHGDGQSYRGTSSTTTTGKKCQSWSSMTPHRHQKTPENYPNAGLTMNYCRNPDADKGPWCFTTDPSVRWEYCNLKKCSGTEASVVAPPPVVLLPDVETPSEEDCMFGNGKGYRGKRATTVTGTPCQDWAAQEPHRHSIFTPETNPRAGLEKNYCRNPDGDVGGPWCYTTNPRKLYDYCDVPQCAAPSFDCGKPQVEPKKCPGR
Chain of Plasminogen (P00747 581-810 limits assumed): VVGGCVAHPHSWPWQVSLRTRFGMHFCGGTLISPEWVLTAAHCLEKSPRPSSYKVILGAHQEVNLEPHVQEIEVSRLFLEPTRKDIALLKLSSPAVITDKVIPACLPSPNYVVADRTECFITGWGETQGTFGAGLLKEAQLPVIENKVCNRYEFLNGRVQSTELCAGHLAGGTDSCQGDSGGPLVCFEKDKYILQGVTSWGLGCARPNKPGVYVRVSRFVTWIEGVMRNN
Chain of Coagulation factor X (P00742 41-179 limits assumed): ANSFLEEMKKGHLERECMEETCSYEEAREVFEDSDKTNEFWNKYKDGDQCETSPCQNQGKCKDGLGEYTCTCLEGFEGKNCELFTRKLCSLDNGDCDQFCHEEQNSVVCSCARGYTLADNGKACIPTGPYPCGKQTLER
Chain of Coagulation factor X (P00742 235-488 limits assumed): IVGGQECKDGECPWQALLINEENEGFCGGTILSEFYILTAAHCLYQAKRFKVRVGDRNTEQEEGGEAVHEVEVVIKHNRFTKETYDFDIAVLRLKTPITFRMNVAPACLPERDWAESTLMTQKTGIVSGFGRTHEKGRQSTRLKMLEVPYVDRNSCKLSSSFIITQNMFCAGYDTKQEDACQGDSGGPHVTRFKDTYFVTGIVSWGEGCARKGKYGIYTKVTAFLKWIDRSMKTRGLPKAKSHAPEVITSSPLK
Chain of Plasma kallikrein (P03952 20-390 limits assumed): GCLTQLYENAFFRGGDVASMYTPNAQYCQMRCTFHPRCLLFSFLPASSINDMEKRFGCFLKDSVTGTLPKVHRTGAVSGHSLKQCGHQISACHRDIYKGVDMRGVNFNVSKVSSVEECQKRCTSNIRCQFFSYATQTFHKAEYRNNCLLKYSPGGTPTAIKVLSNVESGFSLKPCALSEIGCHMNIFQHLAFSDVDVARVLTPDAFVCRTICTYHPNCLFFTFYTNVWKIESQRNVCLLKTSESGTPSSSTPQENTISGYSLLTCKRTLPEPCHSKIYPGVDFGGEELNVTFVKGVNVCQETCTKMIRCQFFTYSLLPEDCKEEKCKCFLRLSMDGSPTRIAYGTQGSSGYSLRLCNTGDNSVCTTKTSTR
Chain of Plasma kallikrein (P03952 391-638 limits assumed): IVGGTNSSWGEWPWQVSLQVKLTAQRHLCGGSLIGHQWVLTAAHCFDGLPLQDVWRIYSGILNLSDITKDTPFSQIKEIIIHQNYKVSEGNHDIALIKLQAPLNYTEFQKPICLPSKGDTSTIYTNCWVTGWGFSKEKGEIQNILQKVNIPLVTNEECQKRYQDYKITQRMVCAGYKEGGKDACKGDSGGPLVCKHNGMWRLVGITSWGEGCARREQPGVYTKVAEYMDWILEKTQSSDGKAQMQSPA
Chain of Kallikrein-7 (P49862 whole entry): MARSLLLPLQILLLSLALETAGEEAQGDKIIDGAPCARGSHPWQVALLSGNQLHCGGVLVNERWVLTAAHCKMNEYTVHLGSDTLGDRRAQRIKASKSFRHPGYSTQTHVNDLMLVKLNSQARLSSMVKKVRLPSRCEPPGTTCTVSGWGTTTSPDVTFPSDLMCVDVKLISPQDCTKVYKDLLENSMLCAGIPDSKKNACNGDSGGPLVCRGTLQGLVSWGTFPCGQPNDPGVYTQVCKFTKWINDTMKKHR
Chain of Kallikrein-4 (Q9Y5K2 whole entry): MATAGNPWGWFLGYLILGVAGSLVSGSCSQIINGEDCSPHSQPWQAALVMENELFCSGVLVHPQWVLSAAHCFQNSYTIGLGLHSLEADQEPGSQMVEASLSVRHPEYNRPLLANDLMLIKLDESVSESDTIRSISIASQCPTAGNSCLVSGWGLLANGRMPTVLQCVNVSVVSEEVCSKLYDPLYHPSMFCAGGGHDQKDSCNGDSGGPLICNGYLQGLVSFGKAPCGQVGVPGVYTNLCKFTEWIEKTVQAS

Ki (Trypsin) [µM]	Drug uptake [1]	Ki (Prothrombin) [µM]	Ki (Coagulation factor XII) [µM]	Ki (Kallikrein-4) [µM]	Ki (Kallikrein-5) [µM]	Ki (Coagulation factor X) [µM]	Stability [2]	Ki (Kallikrein-7) [µM]	Ki (Plasminogen) [µM]	Ki (Kallikrein-14) [µM]	Ki (Plasma kallikrein) [µM]	SMILES	Activity (HeLa)	further results
0.0069	Not Active	> 10	> 10	0.00044	> 10	0.52	Stable	> 10	> 10	> 10	> 10	CC[C@H](C)[C@@H]1NC(=O)[C@@H]2CSSC[C@@H]3NC(=O)[C@H](Cc4ccccc4)NC(=O)CNC(=O)CNC(=O)[C@H](CC(=O)O)NC(=O)[C@H](CO)NC(=O)CNC(=O)[C@H](CO)NC(=O)CNC(=O)[C@@H]4CSSC[C@H](NC(=O)[C@H](CC(=O)O)NC(=O)[C@H](CO)NC(=O)[C@H](CC(=O)O)NC(=O)[C@H](CCC(N)=O)NC(=O)[C@H](CCC(N)=O)NC(=O)[C@H](CSSC[C@H](NC1=O)C(=O)N[C@@H](CCCCN)C(=O)NCC(=O)N[C@@H](CC(N)=O)C(=O)NCC(=O)N[C@@H](Cc1ccc(O)cc1)C(=O)N4)NC(=O)[C@H](CCC(N)=O)NC(=O)[C@H](CCC(N)=O)NC(=O)[C@H](CC(C)C)NC(=O)[C@H]([C@@H](C)CC)NC(=O)[C@H](CCCNC(=N)N)NC(=O)[C@H](CCC(N)=O)NC3=O)C(=O)N1CCC[C@H]1C(=O)NCC(=O)N[C@@H](C)C(=O)N2 (cyclo(ACICKGNGYCGSGSDGGFCQRILQQCQQDSDCPG); disulfide 2-19, 4-26, 10-32)	Non-Toxic	–
0.031	23%	> 10	> 10	0.0001	> 10	0.5	Stable	> 10	> 10	> 10	> 10	CC[C@H](C)[C@@H]1NC(=O)[C@@H]2CSSC[C@@H]3NC(=O)[C@H](Cc4ccccc4)NC(=O)CNC(=O)CNC(=O)[C@H](CC(=O)O)NC(=O)[C@H](CO)NC(=O)CNC(=O)[C@H](CO)NC(=O)CNC(=O)[C@@H]4CSSC[C@H](NC(=O)[C@H](CC(=O)O)NC(=O)[C@H](CO)NC(=O)[C@H](CC(=O)O)NC(=O)[C@H](CCCNC(=N)N)NC(=O)[C@H](CCCNC(=N)N)NC(=O)[C@H](CSSC[C@H](NC1=O)C(=O)N[C@@H](CCCNC(=N)N)C(=O)NCC(=O)N[C@@H](CC(N)=O)C(=O)NCC(=O)N[C@@H](Cc1ccc(O)cc1)C(=O)N4)NC(=O)[C@H](CCCCN)NC(=O)[C@H](CCCCN)NC(=O)[C@H](CC(C)C)NC(=O)[C@H]([C@@H](C)CC)NC(=O)[C@H](CCCNC(=N)N)NC(=O)[C@H](CCC(N)=O)NC3=O)C(=O)N1CCC[C@H]1C(=O)NCC(=O)N[C@@H](C)C(=O)N2 (cyclo(ACICRGNGYCGSGSDGGFCQRILKKCRRDSDCPG); disulfide 2-19, 4-26, 10-32)	Non-Toxic	Ratio Ki (Homo sapiens [3]): > 100000; Ratio Ki (Homo sapiens [4]): > 100000; Ratio Ki (Homo sapiens [5]): > 100000; Ratio Ki (Homo sapiens [6]): > 100000; Ratio Ki (Homo sapiens [7]): > 100000; Ratio Ki (Homo sapiens [8]): > 100000; Ratio Ki (Homo sapiens [9]): > 100000; Ratio Ki (Homo sapiens [10]): 5000

From ChEMBL document CHEMBL4325933, “Potent, Selective, and Cell-Penetrating Inhibitors of Kallikrein-Related Peptidase 4 Based on the Cyclic Peptide MCoTI-II” (ACS Med Chem Lett, 2018)
